Data set [1] concerns Plasmodium falciparum. As to the kind of experiment: Antimalarial activity against CQ-sensitive Plasmodium falciparum NF54 assessed as inhibition of parasite growth. The data set is classed as functional, organism-based.
Data set [2] is described as follows: Inhibition of beta-hematin formation. The data set is classed as physicochemical. In short, it runs like this: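 NP-40 detergent-mediated β-haematin formation assay, run per an earlier-published protocol.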

pIC50: −log10 of the molar value.

Consider `COc1cc(-c2nc3cc([N+](=O)[O-])ccc3[nH]2)ccc1O`, for which the pIC50 is less than 5.00 in data set [1] and 4.66 in data set [2].

Regarding `Nc1cc(O)c2ccccc2n1`, the values for the pIC50 in data set [1] and in data set [2] were less than 5.00 and 4.07, respectively.

As to `O=C(O)c1cc(-c2ccc(-c3ccccc3)cc2)nc2ccccc12`, the results for the negative-log IC50 (pIC50) in data set [1] and in data set [2] were less than 5.00 and 4.34, respectively.

Take `Cc1ccc(C(=O)C2=C(O)C(=O)N(Cc3cccnc3)[C@H]2c2ccc(Cl)c(Cl)c2)o1`: the pIC50 in data set [1] is less than 5.00; in data set [2], 4.06.

In the case of `C=C[C@H]1CN2CC[C@@H]1C[C@@H]2Cc1ccnc2ccccc12`, the pIC50 in data set [1] is 7.09; in data set [2], 4.18.

For the molecule `CN(C)CCNc1cc(-c2ccc3ccccc3c2)nc2ccccc12`, the pIC50 in data set [1] was 7.10; in data set [2] it was 4.59.

One may read the pIC50 as the negative decadic logarithm of the IC50, by convention in mol/L.

Source of the values: ChEMBL document CHEMBL3600328, “Bayesian models trained with HTS data for predicting β-haematin inhibition and in vitro antimalarial activity” (Bioorg Med Chem, 2015).
